# HSF1 inhib: HSF1 inhibition. NIH3T3-HGL HSE-luciferase, MG132-induced, luminescence 8 h; stronger effect = lower value. activity change, negative = inhibition, % at 7.5 µM (by protocol). hit rate 0.77% among 300,000;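 active = more than half of replicate wells show activity change below -50%, luminescence cut by over half; inconclusive = some wells, but at most half, below -50%; inactive = no replicate well below -50%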;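 also: luciferase reports HSF-1 transcriptional activity via heat shock element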
# HSF1 activator: increases HSF-1 driven luciferase reporter signal; NIH3T3-HGL HSF-1 luciferase reporter, MG132, 8 h; 100% = twice DMSO control signal; activation, % at 9 µM; hit rate 1.7% among 300,000; AID 504408;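 active = mean replicate activation of at least 50% with a set share of replicates each reaching 50%; inconclusive = only one of those two conditions met; inactive = mean below 50% and too few replicates reaching it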
# HCV core dimer: HCV core protein dimerization inhibition | TR-FRET GST/Flag-core106 dimerization, 1536-well | hit rate 0.33% among 300,000 | inhibition, % at 5 µM;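 active = inhibition above the mean of all tested compounds plus 3 SD, set per screening campaign, cut at about 45% in these data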
#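 test system = GST/Flag-tagged HCV core106 proteins | probe or stimulus = Eu donor and XL665 acceptor anti-tag antibodies | times = compound-protein-antibody incubation 4 h at 22.5 °C | signal = TR-FRET, excitation 340 nm, emission 617 and 671 nm | measure = percent inhibition of core106 dimerization signal | controls = wells lacking GST-core106 and wells with excess unlabelled core106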
# ALR H2O2 inh: inhibitors of human sulfhydryl oxidase ALR | purified ALR, DTT oxidation, H2O2 HRP-luminol luminescence | inhibition, % (test concentration not listed) | hit rate 3.8% among 290,000;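 active = mean replicate inhibition above about 79%, with every replicate also reaching it, limit read from the data; inconclusive = only one of the two criteria met; inactive = mean below limit and not every replicate reaching it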
# Target sequence (P55789 whole entry, looked up): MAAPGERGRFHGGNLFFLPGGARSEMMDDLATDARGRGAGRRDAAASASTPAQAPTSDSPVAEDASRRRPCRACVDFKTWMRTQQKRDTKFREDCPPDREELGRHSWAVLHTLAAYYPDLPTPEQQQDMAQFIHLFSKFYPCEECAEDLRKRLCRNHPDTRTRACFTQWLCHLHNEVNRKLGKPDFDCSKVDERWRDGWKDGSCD
# PHOSPHO1 inh: PHOSPHO1 (human) inhibition; Q8TCT1; recombinant PHOSPHO1, absorbance phosphatase assay; inhibition, % at 13.3 µM; hit rate 1.1% among 290,000; AID 1565; in the data active = inhibition above about 60%
# Target sequence (Q8TCT1 whole entry, looked up): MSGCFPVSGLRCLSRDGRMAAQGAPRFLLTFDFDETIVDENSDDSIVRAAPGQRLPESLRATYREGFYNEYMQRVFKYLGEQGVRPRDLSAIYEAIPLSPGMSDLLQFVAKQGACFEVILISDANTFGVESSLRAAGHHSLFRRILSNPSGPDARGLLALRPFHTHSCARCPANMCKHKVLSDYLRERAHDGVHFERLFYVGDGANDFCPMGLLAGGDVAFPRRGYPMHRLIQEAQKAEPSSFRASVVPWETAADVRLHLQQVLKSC
# AI-2 QS mod: modulates the Vibrio harveyi AI-2 quorum sensing system; Vibrio harveyi JMH597 AI-2 luminescence/OD600 ratio, 9 h; stronger effect = lower value; strain lacks LuxN and CqsS sensors; 0 = neutral-control median; activity change, % at 7.5 µM; hit rate 0.4% among 300,000; AID 2094; in the data active = activity change below about -75%, passing the limit was not always enough; inconclusive = no clear call, values can overlap the other calls;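 also: luminescence divided by OD600 gain over 9 h not by final OD600 alone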
# Numbers stand for hits; n = inactive; u = inconclusive; x = no result shown. Shown are actives, neighbours in structure and some others; about 6.8% of the full set was active somewhere.
SMILES,HSF1 inhib,HSF1 activator,HCV core dimer,ALR H2O2 inh,PHOSPHO1 inh,AI-2 QS mod
NC(Cc1nc2ccccc2[nH]1)c1ccc(Cl)cc1 (stereo not drawn),n,88,n,n,n,n
C=CCn1c(O)c(/C=N/NC(=O)CCCC)c(=O)[nH]c1=S,n,n,n,90,n,x
COc1cccc(-n2c(O)c(C=NCCN3CCNCC3)c(=O)[nH]c2=S)c1,n,n,n,n,x,n
O=c1c2ccccc2nc(-c2ccccc2Cl)n1-c1cccc(O)c1,n,n,x,n,n,n
Cc1nc2ccccc2c(=O)n1-c1ccc(-c2ccccc2)cc1,n,n,n,n,n,n
CC(=O)O[C@H]1CC[C@@]2(C)[C@H](C1)C(=O)C[C@H]1[C@@H]3CC[C@@H]4[C@@H](CN5C[C@@H](C)CC[C@H]5[C@@]4(C)O)[C@@H]3C[C@@H]12,n,n,n,n,x,n
C=CCN1C(=O)NC(=O)/C(=C/c2cc3c4c(c2)CCCN4CCC3)C1=O,n,n,n,99,n,n
CN1CC(C(=O)c2ccc(F)cc2)C(c2c(F)cccc2Cl)C1 (stereo not drawn),n,82,n,x,n,n
CCCCC/C(=N/O)c1c(C)[nH]c2ccccc12,n,n,n,99,n,n
CC(C)CC(C)N (stereo not drawn),x,x,x,n,x,x
O=C1NC(=O)[C@]2(Cc3ccccc3N3CCN(c4ccccc4)CC32)C(=O)N1Cc1ccccc1 (stereo partly drawn),n,65,n,x,72,n
COC(=O)C1=C(c2ccc(F)cc2F)C[C@@H]2CC[C@H]1N2C(=O)NC1Cc2ccccc2C1,x,x,x,n,x,x
CC(Cc1ccccc1)NC(=O)Cc1ccc(N(C)C)cc1 (stereo not drawn),n,n,n,99,n,n
CN(C)P(=O)(C(Cl)=C(N1CCCCC1)N1CCCCC1)N(C)C,n,n,n,98,n,n
CCN1/C(=C\C=C\C2=[N+](CC)c3ccccc3C2(C)C)C(C)(C)c2ccccc21,n,n,n,88,n,n
COc1ccc(CCNCC2CCCO2)cc1 (stereo not drawn),n,n,n,n,n,n
CN(C)c1ccc(/C=C2/C(=N\O)C3CCN2CC3)cc1,n,n,n,99,n,n
Oc1ccccc1-[n+]1c(-c2ccccc2)cc(-c2ccccc2)c(O)c1-c1ccccc1,n,n,n,x,x,n
CC/C(=N\Nc1ccccc1)c1c(O)n(-c2ccccc2)c(=O)[nH]c1=O,x,x,n,99,n,n
COC1C(C)OC(OC2CC(C)(O)Cc3cc4c(c(O)c32)C(=O)c2c(O)cc3c(c2C4=O)OC2OC3(C)C(O)C(N(C)C)C2O)C(OC)C1(C)OC (stereo not drawn),71,71,x,x,x,x
Cc1cc(C=O)c(C)n1C1CC1,n,n,n,n,n,n
COc1ccc2[nH]cc(C3=CCNCC3)c2c1,n,n,n,97,x,n
O=C(c1ccc(Cl)cc1)N1CCC2(CC1)OCCO2,n,n,n,n,x,x
COC(=O)C1=C(c2ccc(F)cc2OCc2ccccc2)C[C@@H]2CC[C@H]1N2C(=O)N1CCCC1,x,x,x,n,x,x
COc1ccc(CCN)cc1O,n,n,n,n,x,n
SMILES,HSF1 inhib,HSF1 activator,HCV core dimer,ALR H2O2 inh,PHOSPHO1 inh,AI-2 QS mod
CCOP(=O)(OCC)C(NC(=O)c1ccccc1Cl)=C(Cl)Cl,n,n,n,n,n,n
CCN1CCN(c2ccc(N)c(C)c2)CC1,n,n,n,96,n,n
C[C@]12CCC(=O)CC1CCC1C2CC[C@]2(C)C(OC(=O)CCC(=O)O)CCC12 (stereo partly drawn),n,n,n,n,n,n
CN(C)c1ccc(NC(=O)CN2C(=O)CN=C(c3ccccc3)c3cc(Cl)ccc32)cc1,n,n,n,89,60,n
COc1ccccc1NC(=O)c1cn(CCC#N)nc1-c1cccc(Cl)c1,n,n,x,n,x,n
NC(=O)c1ccc(C(=O)Nc2ccc([As](=O)(O)O)cc2)cc1,n,n,n,n,n,n
CCN(CC)P(=O)(NC(=O)c1cccn1C)N(CC)CC,-84,n,n,n,n,n
Oc1ccc(/C=N/NP(=S)(c2ccccc2)c2ccccc2)cc1O,n,n,n,99,n,n
CNCCc1ccc(O)c(O)c1,n,n,n,97,x,n
CC1CN(C(=O)CCC(=O)N2CCC3(CC2)OCCO3)c2cc(Cl)ccc2O1 (stereo not drawn),n,n,n,n,n,n
O=[N+]([O-])c1ccc(N2CCCC2)c2ccncc12,-60,n,n,n,n,n
CN(C)c1ccc(NC(=O)CN2C(=O)CN=C(c3ccccc3)c3ccccc32)cc1,n,n,n,99,n,n
C1=C(c2ccccc2)CCNC1,n,n,n,n,n,n
CCOP(=O)(C(NC(=O)c1ccccc1Cl)=C(Cl)Cl)c1ccccc1 (stereo not drawn),n,90,n,n,n,n
O=C1/C(=C\c2ccc([N+](=O)[O-])cc2)N2CCC1CC2,n,n,n,n,n,n
CC(C)(C)c1cc([N+](=O)[O-])cc(C(C)(C)C)c1O,n,n,n,x,n,n
COc1ccccc1/C=C1\C(=O)NC(=S)N(c2ccccc2)C1=O,n,n,n,n,n,n
CN1C(=O)C(=Cc2ccc(SC3CCCCC3)o2)C(=O)N(C)C1=O,n,n,n,88,n,n
COc1ccc(CC(C)NCCC(c2ccccc2)c2ccccc2)cc1 (stereo not drawn),n,n,n,n,x,n
COc1cc(C(=O)N/N=C/C23CC[C@@H](O)CC2(O)CC[C@@H]2[C@@H]3CCC3(C)C(C4=CC(=O)OC4)CCC23O)ccc1O (stereo partly drawn),n,n,n,95,n,n
CCOc1cccc(N2C(=O)/C(=C/c3ccco3)C(=O)NC2=S)c1,n,n,61,x,x,n
Cc1ccc(/C=C2\C(=O)NC(=S)N(c3ccccc3F)C2=O)s1,x,x,n,98,n,x
COC(=O)C1=C(c2ccc(Cl)c(C(F)(F)F)c2)C[C@@H]2CC[C@H]1N2C(=O)NCCCOC(C)C,x,x,x,n,x,x
Oc1ccccc1/C=N/NP(=S)(c1ccccc1)c1ccccc1,n,n,n,n,n,n
Cc1cc(C)n(-c2ccc(NN=C(C#N)C#N)cc2)n1,n,n,n,98,n,n
CC(Cc1ccccc1)NC(N)=O (stereo not drawn),n,n,n,n,n,n
CN1CCN(c2ccc([N+](=O)[O-])c(N)c2)CC1,n,n,n,n,n,n
